High-throughput results as filed in PubChem BioAssay.
VIM-2 inhibitor: blocks Pseudomonas aeruginosa VIM-2 metallo-beta-lactamase; inhibition, % at 5.6 µM; purified VIM-2, nitrocefin hydrolysis, epi-absorbance fluorescence; actives 0.89% (n = 290,000);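 active means inhibition above the mean of all tested compounds plus 3 SD, cutoff set per screening run, cut at about 7.5% in these data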;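 further: red hydrolysis product quenches plate fluorescence so inhibitors raise well fluorescence; 0% = enzyme with DMSO and 100% = DMSO without enzyme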
NALP1 yeast inh: NALP1 inhibition | S. cerevisiae NALP1/ASC/caspase-1 growth, X-gal OD620, 72 h | inhibition, % at 10 µM | actives 0.61% (n = 280,000); in the data active means inhibition mostly above about 24%, no sharp cut-off; inactive means mostly below about 32%
SUMO HTRF inh: inhibitors of human SUMOylation (UBC9) | HTRF SUMOylation assay, SAE1/SAE2 + UBC9, in vitro | inhibition, % at 35 µM | actives 0.36% (n = 290,000); in the data active means inhibition above about 50%, passing the limit was not always enough; inconclusive means no clear call, values can overlap the other calls
Target sequence (P63279 whole entry, looked up): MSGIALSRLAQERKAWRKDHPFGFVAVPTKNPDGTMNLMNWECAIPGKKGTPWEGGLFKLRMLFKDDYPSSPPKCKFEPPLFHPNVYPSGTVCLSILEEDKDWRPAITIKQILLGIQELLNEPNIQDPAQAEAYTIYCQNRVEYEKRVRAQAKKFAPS
FID counter: fluorescent intercalator displacement, NS3 helicase counter-screen. DNA fluorescent intercalator displacement, fluorescence. inhibition, % at 7.9 µM. actives 0.17% (n = 290,000); in the data active means inhibition above about 37%;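 further: 0% = vehicle and 100% = reference compound; higher means more ethidium bromide displaced from hairpin DNA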
IMP-1 inh: inhibitors of Pseudomonas aeruginosa IMP-1 metallo-beta-lactamase; purified IMP-1, nitrocefin hydrolysis, epi-absorbance fluorescence; inhibition, % at 5.6 µM; actives 0.45% (n = 290,000); AID 1556;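 active means inhibition above the mean plus 3 SD of all compounds in the same screening run, cut at about 4.5% in these data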;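 further: 0% = IMP-1 with DMSO and 100% = DMSO wells lacking enzyme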
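Test system: recombinant IMP-1 enzyme, purified / Medium: HEPES buffer pH 7.1 with ZnSO4 and Brij 35 / Doses: single dose, 5.6 µM / Times: 25 °C, 15 min preincubation, 25 min reaction / Detection: Epi-absorbance via hydrolysed-nitrocefin quenching of white-plate fluorescence, 480/530 nm, EDTA stop / Evaluation: percent inhibition from optical density relative to buffer-blank wells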
Mot1-301 SUMO: inhibitors of SUMOylation pathway: yeast Mot1-301 growth rescue. S. cerevisiae Mot1-301 growth rescue, ATP luminescence, 38.5C; percent above DMSO median, 100 means doubled. actives 1% (n = 320,000). growth rescue, % at 18.8 µM;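 active means every valid replicate shows activation above 250% relative to neutral control wells; inactive means the rest, any valid replicate at or below 250%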;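 further: OY570 slx delta 5 strain wells were the positive control but not used for scaling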
The depositor's hits bear a star; ? = inconclusive; / = not tested or not shown. The list is not random: actives were taken first. Their share in the collection is about 2.9%.

SMILES	VIM-2 inhibitor	NALP1 yeast inh	SUMO HTRF inh	FID counter	IMP-1 inh	Mot1-301 SUMO
CCC1C/C(=C\c2cccnc2)C(=O)/C(=C/c2cccnc2)C1 (stereo not drawn)	-1	76*	8	-29	-5	/
C[C@@]12C(=O)Nc3ccc(Cl)cc3C(=O)N1[C@H]1c3ccccc3OC[C@@H]1[C@@H]2c1ccccc1	/	/	/	/	/	543*
Nc1c(C(=O)NCc2ccccc2)c2nc3ccccc3nc2n1CCCN1CCOCC1	-1	31	98*	-1	-3	-12
CCN(CC)CCCN(Cc1cc2cc(OC)c(OC)cc2[nH]c1=O)C(=O)Nc1ccccc1	7.9*	-4	24	11	-2	-12
C/C(=N\NC(=O)CNc1cccc2ccccc12)c1ccccc1	-3	-11	80*	0	-2	1
Cc1ccc(NC(=O)CN2C(=O)S/C(=C/c3ccc(-c4cc(C(=O)O)ccc4C)o3)C2=O)cc1C	-1	13	84*	-8	-1	-9
O=C(CSc1cccc[n+]1[O-])Nc1cc2c(cc1Cl)C(=O)c1ccccc1C2=O	-1	55*	12	3	-1	-2
O=C(NCc1ccccc1Cl)C1CCN(S(=O)(=O)c2ccc(N3CCCC3=O)cc2)CC1	-3	15	6	-45	-3	29
COC(=O)c1c(NC(=O)c2ccnn2C)sc(C)c1C	0	/	/	-1	4.7*	3
O=C(c1ccc([N+](=O)[O-])cc1[N+](=O)[O-])n1cnc2ccccc21	0	-1	-3	9	-2	-14
CC(C)N(C(=O)/C=C/c1cccc([N+](=O)[O-])c1)C(C)C	-2	14	11	-10	-3	0
CC1=CS(=O)(=O)CC1Sc1nc2ccccc2[nH]1 (stereo not drawn)	-4	29	6	1	-3	-6
COc1cccc(CNC(=O)C2CC(=O)N(C3CCCCC3)C2)c1 (stereo not drawn)	-3	13	12	-23	-4	4
Cc1c(C(=O)O)oc2c1C(=O)CC(C)(C)C2	1	4	7	1	-2	9
CC(=O)c1ccc(NC(=O)c2cccc(NC(=O)c3ccccc3)c2)cc1	-1	13	10	-18	7.2*	5
CCOc1ccc2c(c1)C(c1cccs1)=NNC(c1cccnc1)=N2	-3	30*	11	-4	-4	7
C=C(C)C1CC=C(CN2CC(C)OC(C)C2)CC1 (stereo not drawn)	0	41*	8	0	1	139
CSCC[C@H](NC(=O)C1CCN(S(=O)(=O)c2ccc(C)cc2)CC1)C(=O)NCC1CCCO1 (stereo partly drawn)	-3	26	32	-23	0	-9
O=C(Nc1ccc(N2CCOCC2)cc1)c1ccc(Br)o1	-2	3	4	-8	-3	237
Cc1ccc(-c2nn(C)c(=O)c3ccccc23)cc1CN1CCCCC1	9.2*	1	-1	0	-4	0
Cc1nn(CC(=O)N2CCN(C)CC2)c(=O)c2ccccc12	-2	-5	7	-1	-1	-12
CCOc1cc(C(=O)N2CCN(c3ccccn3)CC2)cc(OCC)c1OCC	-1	5	-7	-42	-1	151
CCOC(=O)c1c(C)n(C)c2ccc(OCC(O)Cn3c(C)nc4ccccc43)cc12 (stereo not drawn)	-2	16	-2	-15	-6	2
CCOc1ccc(-n2c(N)c(C(=O)NCc3ccco3)c3nc4ccccc4nc32)cc1	-4	2	19	-15	-5	11
CCOC(=O)C1CCN(C(=O)Nc2ccc3nc(-c4ccco4)c(-c4ccco4)nc3c2)CC1	-3	28	73*	-24	-1	-9
SMILES	VIM-2 inhibitor	NALP1 yeast inh	SUMO HTRF inh	FID counter	IMP-1 inh	Mot1-301 SUMO
CCOC(=O)C1(Cc2cccc(OC)c2)CCN(Cc2cccn2-c2nccs2)CC1	1	39*	2	6	-1	1
CC(C)c1c(C(=O)N/N=C/c2cccc(OCc3ccc(F)cc3)c2)nnn1-c1nonc1N	-7	16	-50	-7	-2	1
N=c1c2c(-c3ccccc3)c(-c3ccccc3)n(Cc3ccccc3)c2ncn1CCCn1ccnc1	-4	30*	-8	40*	-3	21
COc1ccc(C(=O)N/N=C/c2ccccn2)cc1OC	-5	-10	7	-4	-3	319
COC(=O)c1cc(S(=O)(=O)NCC2CCN(Cc3ccc(C)cc3)CC2)cn1C	0	15	1	22	1	53
CCN(CC)Cc1c(O)ccc2c1O/C(=C\C=C\c1ccccc1)C2=O	0	/	28	0	1	2
CN1CCC2(CC1)Nc1nc(SCc3ccc(Cl)cc3)nn1C1=C2CN(C)CC1	9.5*	17	20	20	0	-5
O=C(Nc1cccn(Cc2cccc(F)c2)c1=O)NC1CCCCC1	-3	6	99*	-23	-3	-9
O=C(O)c1cccc(Nc2cc(Cl)c3nonc3c2[N+](=O)[O-])c1	1	1	16	6	-5	-25
Cc1ccccc1C(=O)Nn1c(C)ccc1C	-6	-23	5	7	-3	-19
O=C(Nc1ccccc1Cc1ccccc1)c1ccccc1NS(=O)(=O)c1ccc(Cl)s1	-1	33	58*	-21	-2	3
COc1ccccc1CNC(=O)COC(=O)Cc1ccc(Cl)cc1	-2	31	-2	-22	1	-7
CCC1Sc2ccccc2N(CC(=O)NCCC2=CCCCC2)C1=O (stereo not drawn)	-4	43*	9	-33	1	5
Cn1c2ccccc2c2cc([N+](=O)[O-])ccc21	-2	0	14	7	-2	-2
Cc1cccc(N(C)C(=O)CCS(=O)(=O)c2cc3c(cc2Cl)NC(=O)CO3)c1	-4	4	6	-20	-4	-13
COC(=O)C(CCCN1C(=O)c2ccccc2C1=O)(NC(C)=O)c1nn[nH]n1 (stereo not drawn)	6	6	13	2	-4	-18
Cc1ccc(CC2C(=O)N(c3cc(Cl)ccn3)C(=O)C2C)cc1 (stereo not drawn)	0	-9	10	-17	13*	-17
C=CCn1c(N)c(C(=O)NCC2CCCO2)c2nc3ccccc3nc21 (stereo not drawn)	3	0	95*	-14	-2	3
O=C1C2C3C=CC(C3)C2C(=O)N1CCN1CCN(Cc2ccc([N+](=O)[O-])cc2)CC1 (stereo not drawn)	-3	18	5	-5	-2	0
O=C(N/N=C/c1cc(Cl)cc([N+](=O)[O-])c1O)c1ccccc1NS(=O)(=O)c1cccs1	-2	6	100*	-3	-17	-45
O=[N+]([O-])c1cccc(-c2n[nH]c(=S)n2-c2ccccc2)c1	-1	/	-2	-2	-3	-19
CCOc1cc(/C=C2\C(=O)N(c3cccc(C(=O)O)c3)N=C2C(F)(F)F)ccc1OCC(=O)Nc1ccccc1OC	1	18	73*	43*	-2	-12
